Experimental data as given in ChEMBL document CHEMBL1141374 (J Med Chem, 2007).
Each block holds one compound with its values, some of them ahead of it.

Experiments:
[1] = Cytotoxicity against P-glycoprotein-overexpressing KB-V1 cell line; assay type: cell-based; settings: Homo sapiens
How it was run: (§1)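 Log-phase cells were diluted to 20 000–30 000 cells/mL, seeded, and left to attach overnight. They were then exposed to compounds at 10^–5–10^–12 M for 72 h at 37 °C in 5% CO2. Viable cells were measured by MTT, with absorbance read at 595 nm. Each compound ran in triplicate in at least three independent assays. IC50 came from nonlinear regression, and average values were reported.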

[2] = tested on: CCRF-CEM; assay: Growth inhibition in CCRF-CEM cells; assay type: functional; settings: Homo sapiens
[3] = tested on: HL-60; assay: Growth inhibition in HL60 cells; assay type: functional; settings: Homo sapiens
[4] = tested on: K562; assay: Growth inhibition in K562 cells; assay type: functional; settings: Homo sapiens
[5] = tested on: A549; assay: Growth inhibition in A549 cells; assay type: functional; settings: Homo sapiens
[6] = tested on: EKVX; assay: Growth inhibition in EKVX cells; assay type: functional; settings: Homo sapiens
[7] = tested on: HOP-62; assay: Growth inhibition in HOP62 cells; assay type: functional; settings: Homo sapiens
[8] = tested on: HOP-92; assay: Growth inhibition in HOP92 cells; assay type: functional; settings: Homo sapiens
[9] = tested on: NCI-H226; assay: Growth inhibition in NCI-H226 cells; assay type: functional; settings: Homo sapiens
[10] = tested on: NCI-H23; assay: Growth inhibition in NCI-H23 cells; assay type: functional; settings: Homo sapiens
[11] = tested on: NCI-H322M; assay: Growth inhibition in NCI-H322M cells; assay type: functional; settings: Homo sapiens
[12] = tested on: NCI-H460; assay: Growth inhibition in NCI-H460 cells; assay type: functional; settings: Homo sapiens
[13] = tested on: COLO 205; assay: Growth inhibition in COLO205 cells; assay type: functional; settings: Homo sapiens
[14] = tested on: HCC 2998; assay: Growth inhibition in HCC2998 cells; assay type: functional; settings: Homo sapiens
[15] = Growth inhibition in HCC116 cells; assay type: functional; settings: Homo sapiens
[16] = Growth inhibition in HCC15 cells; assay type: functional; settings: Homo sapiens
[17] = tested on: HT-29; assay: Growth inhibition in HT29 cells; assay type: functional; settings: Homo sapiens
[18] = tested on: KM12; assay: Growth inhibition in KM12 cells; assay type: functional; settings: Homo sapiens
[19] = tested on: SW-620; assay: Growth inhibition in SW620 cells; assay type: functional; settings: Homo sapiens
[20] = tested on: SF-268; assay: Growth inhibition in SF268 cells; assay type: functional; settings: Homo sapiens
[21] = tested on: SF-295; assay: Growth inhibition in SF295 cells; assay type: functional; settings: Homo sapiens
[22] = tested on: SF-539; assay: Growth inhibition in SF539 cells; assay type: functional; settings: Homo sapiens
[23] = tested on: SNB-19; assay: Growth inhibition in SNB19 cells; assay type: functional; settings: Homo sapiens
[24] = tested on: SNB-75; assay: Growth inhibition in SNB75 cells; assay type: functional; settings: Homo sapiens
[25] = tested on: U-251; assay: Growth inhibition in U251cells; assay type: functional; settings: Homo sapiens
[26] = tested on: LOX IMVI; assay: Growth inhibition in LOX IMVI cells; assay type: functional; settings: Homo sapiens
[27] = tested on: M14; assay: Growth inhibition in M14 cells; assay type: functional; settings: Homo sapiens
[28] = tested on: SK-MEL-28; assay: Growth inhibition in SK-MEL-28 cells; assay type: functional; settings: Homo sapiens
[29] = tested on: SK-MEL-5; assay: Growth inhibition in SK-MEL-5 cells; assay type: functional; settings: Homo sapiens
[30] = tested on: UACC-257; assay: Growth inhibition in UACC257 cells; assay type: functional; settings: Homo sapiens
[31] = tested on: UACC-62; assay: Growth inhibition in UACC62 cells; assay type: functional; settings: Homo sapiens
[32] = tested on: OVCAR-3; assay: Growth inhibition in OVCAR-3 cells; assay type: functional; settings: Homo sapiens
[33] = tested on: OVCAR-4; assay: Growth inhibition in OVCAR4 cells; assay type: functional; settings: Homo sapiens
[34] = tested on: OVCAR-5; assay: Growth inhibition in OVCAR5 cells; assay type: functional; settings: Homo sapiens
[35] = tested on: OVCAR-8; assay: Growth inhibition in OVCAR8 cells; assay type: functional; settings: Homo sapiens
[36] = tested on: SK-OV-3; assay: Growth inhibition in SKOV3 cells; assay type: functional; settings: Homo sapiens
[37] = tested on: RXF 393; assay: Growth inhibition in RXF393 cells; assay type: functional; settings: Homo sapiens
[38] = tested on: SN12C; assay: Growth inhibition in SN12C cells; assay type: functional; settings: Homo sapiens
[39] = tested on: 786-0; assay: Growth inhibition in 786-0 cells; assay type: functional; settings: Homo sapiens
[40] = tested on: A498; assay: Growth inhibition in A498 cells; assay type: functional; settings: Homo sapiens
[41] = tested on: ACHN; assay: Growth inhibition in ACHN cells; assay type: functional; settings: Homo sapiens
[42] = tested on: CAKI-1; assay: Growth inhibition in CAK1-1 cells; assay type: functional; settings: Homo sapiens
[43] = tested on: TK-10; assay: Growth inhibition in TK10 cells; assay type: functional; settings: Homo sapiens
[44] = tested on: PC-3; assay: Growth inhibition in PC3 cells; assay type: functional; settings: Homo sapiens
[45] = tested on: DU-145; assay: Growth inhibition in DU145 cells; assay type: functional; settings: Homo sapiens
[46] = tested on: MCF7; assay: Growth inhibition in MCF7 cells; assay type: functional; settings: Homo sapiens
[47] = tested on: NCI/ADR-RES; assay: Growth inhibition in NCI/ADR-RES cells; assay type: functional; settings: Homo sapiens
[48] = Growth inhibition in MDA-MB-231/ATCC cells; assay type: functional; settings: Homo sapiens
[49] = Growth inhibition in HS 578T cells; assay type: functional; settings: Homo sapiens
[50] = tested on: MDA-MB-435; assay: Growth inhibition in MDA-MB-435 cells; assay type: functional; settings: Homo sapiens
[51] = tested on: BT-549; assay: Growth inhibition in BT549 cells; assay type: functional; settings: Homo sapiens
[52] = tested on: HCT-116; assay: Cytotoxicity against HCT116 cell line; assay type: cell-based; settings: Homo sapiens; how it was run: as §1
[53] = tested on: ZR-75-1; assay: Cytotoxicity against ZR-75-1 cell line; assay type: cell-based; settings: Homo sapiens; how it was run: as §1
[54] = tested on: HeLa; assay: Cytotoxicity against HeLa cell line; assay type: cell-based; settings: Homo sapiens; how it was run: as §1
[55] = Cytotoxicity against KB-3-1 cell line; assay type: cell-based; settings: Homo sapiens; how it was run: as §1
[56] = biological target: Tubulin; assay: Inhibition of tubulin polymerization; assay type: protein-complex assay, Homo sapiens
How it was run: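 Kit-based assay run per the manufacturer's instructions. Tubulin (>99% pure, 3 mg/mL) in G-PEM buffer, in a prewarmed plate with compound at 0.03–30 μM. OD340 nm read every 60 s at 37 °C for 1 h.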

[57] = tested on: NCI-H522; assay: Growth inhibition in NCI-H522 cells; assay type: functional; settings: Homo sapiens
[58] = tested on: SK-MEL-2; assay: Growth inhibition in SK-MEL-2 cells; assay type: functional; settings: Homo sapiens
[59] = tested on: IGROV-1; assay: Growth inhibition in IGROV1 cells; assay type: functional; settings: Homo sapiens
[60] = tested on: UO-31; assay: Growth inhibition in UO31 cells; assay type: functional; settings: Homo sapiens
[61] = tested on: T47D; assay: Growth inhibition in T47D cells; assay type: functional; settings: Homo sapiens

GI50 [2]: 1860 nM
GI50 [3]: 4070 nM
GI50 [4]: 631 nM
GI50 [5]: 8320 nM
GI50 [9]: 5250 nM
GI50 [10]: 3160 nM
GI50 [11]: 5620 nM
GI50 [12]: 3390 nM
GI50 [13]: 3470 nM
GI50 [14]: 295 nM
GI50 [17]: 2140 nM
GI50 [19]: 2750 nM
GI50 [25]: 4370 nM
GI50 [28]: 9550 nM
GI50 [29]: 2400 nM
GI50 [32]: 1740 nM
GI50 [33]: 5500 nM
GI50 [34]: 3800 nM
GI50 [35]: 4790 nM
GI50 [36]: 6460 nM
GI50 [39]: 2510 nM
GI50 [41]: 4470 nM
GI50 [44]: 4900 nM
GI50 [45]: 2950 nM
GI50 [46]: 1700 nM
GI50 [50]: 234 nM
GI50 [51]: 9770 nM
Structure (SMILES): COc1ccc(-n2cnnc2-c2cc(OC)c(OC)c(OC)c2)cc1
IC50 [1]: 907 nM
GI50 [6]: 37200 nM
GI50 [7]: 2090 nM
GI50 [8]: > 100000 nM
GI50 [15]: 3020 nM
GI50 [16]: 1700 nM
GI50 [18]: 2140 nM
GI50 [20]: 5890 nM
GI50 [21]: 1290 nM
GI50 [22]: 4070 nM
GI50 [23]: 5250 nM
GI50 [24]: 2340 nM
GI50 [26]: 4370 nM
GI50 [27]: 1950 nM
GI50 [30]: 3980 nM
GI50 [31]: 3240 nM
GI50 [37]: 1580 nM
GI50 [38]: 4070 nM
GI50 [40]: 3800 nM
GI50 [42]: 2570 nM
GI50 [43]: 9770 nM
GI50 [47]: 1780 nM
GI50 [48]: 3160 nM
GI50 [49]: 2950 nM
IC50 [52]: 230 nM
IC50 [53]: 522 nM
IC50 [54]: 290 nM
IC50 [55]: 373 nM

IC50 [56]: 6000 nM
GI50 [2]: 295 nM
GI50 [3]: 389 nM
GI50 [4]: 209 nM
GI50 [5]: 1000 nM
GI50 [9]: > 100000 nM
GI50 [10]: 4270 nM
GI50 [11]: 91200 nM
GI50 [12]: 407 nM
GI50 [57]: 263 nM
GI50 [13]: 1170 nM
GI50 [14]: 933 nM
GI50 [17]: 2880 nM
GI50 [19]: 380 nM
GI50 [25]: 407 nM
GI50 [58]: 724 nM
GI50 [28]: 427 nM
GI50 [29]: 288 nM
GI50 [32]: 195 nM
GI50 [33]: 417 nM
GI50 [34]: 1950 nM
GI50 [35]: 977 nM
GI50 [36]: 316 nM
GI50 [39]: 501 nM
GI50 [41]: 417 nM
GI50 [44]: 288 nM
GI50 [45]: 661 nM
GI50 [46]: 617 nM
GI50 [50]: 24.6 nM
GI50 [51]: 3630 nM
GI50 [61]: 269 nM
Structure (SMILES): COc1ccc(-n2cnnc2-c2cc(OC)c(OC)c(OC)c2)cc1O
IC50 [1]: 544 nM
GI50 [7]: 490 nM
GI50 [8]: 617 nM
GI50 [15]: 398 nM
GI50 [16]: 631 nM
GI50 [18]: 141 nM
GI50 [20]: 257 nM
GI50 [21]: 302 nM
GI50 [22]: 372 nM
GI50 [23]: 407 nM
GI50 [24]: 251 nM
GI50 [26]: 550 nM
GI50 [27]: 295 nM
GI50 [30]: > 100000 nM
GI50 [31]: 407 nM
GI50 [59]: 447 nM
GI50 [37]: 309 nM
GI50 [38]: 603 nM
GI50 [40]: 417 nM
GI50 [42]: 708 nM
GI50 [43]: 7410 nM
GI50 [60]: 501 nM
GI50 [47]: 1550 nM
GI50 [48]: 977 nM
GI50 [49]: 363 nM
IC50 [52]: 88.9 nM
IC50 [53]: 141 nM
IC50 [54]: 25 nM
IC50 [55]: 57.3 nM
